Reference: ChEMBL document CHEMBL1134475, “3-(4-Fluoropiperidin-3-yl)-2-phenylindoles as high affinity, selective, and orally bioavailable h5-HT(2A) receptor antagonists” (J Med Chem, 2001)

What was measured:
[1] = target: D(2) dopamine receptor (Homo sapiens, UniProt P14416); experiment: Ability to displace [3H]spiperone binding to CHO cells stably expressing dopamine receptor D2; assay type: cell-based
[2] = target: 5-hydroxytryptamine receptor 2A (Homo sapiens, UniProt P28223); experiment: Ability to displace [3H]ketanserin binding to human 5-hydroxytryptamine 2A receptor stably expressed in CHO cells; assay type: cell-based
Method in brief: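 Membranes from CHO cells stably expressing human 5-HT2A, homogenized in 50 mM Tris-HCl pH 7.5, at 2 mg wet weight/mL. Ki from nonlinear least-squares regression, geometric mean of at least three determinations.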

[3] = Area under the concentration-time curve for 0-4 hr after 2 mg/kg po in rat; assay type: ADME, organism-based; design: time < 4 hr, dose 2 mg/kg, route oral; details: in vivo
Method in brief: (§1)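 Male Sprague-Dawley rats (~300 g) gavaged at 2 mg/kg (5 mL/kg of 0.5% methocel A4C suspension), five rats; one rat culled per time point up to 4 h for blood. Samples get internal standard and are extracted into ethyl acetate, then LC-MS single ion recording.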

[4] = Maximum blood concentration after oral dosing at 2 mg/kg in rat; assay type: ADME, organism-based; design: dose 2 mg/kg, route oral; method in brief: as §1
[5] = target: T1, 5-hydroxytryptamine receptor 2C (Homo sapiens, UniProt P28335); experiment: Ability to displace [3H]mesulergine binding to human 5-hydroxytryptamine 2C receptor stably expressed in CHO cells; assay type: cell-based
T1 sequence (P28335 whole entry): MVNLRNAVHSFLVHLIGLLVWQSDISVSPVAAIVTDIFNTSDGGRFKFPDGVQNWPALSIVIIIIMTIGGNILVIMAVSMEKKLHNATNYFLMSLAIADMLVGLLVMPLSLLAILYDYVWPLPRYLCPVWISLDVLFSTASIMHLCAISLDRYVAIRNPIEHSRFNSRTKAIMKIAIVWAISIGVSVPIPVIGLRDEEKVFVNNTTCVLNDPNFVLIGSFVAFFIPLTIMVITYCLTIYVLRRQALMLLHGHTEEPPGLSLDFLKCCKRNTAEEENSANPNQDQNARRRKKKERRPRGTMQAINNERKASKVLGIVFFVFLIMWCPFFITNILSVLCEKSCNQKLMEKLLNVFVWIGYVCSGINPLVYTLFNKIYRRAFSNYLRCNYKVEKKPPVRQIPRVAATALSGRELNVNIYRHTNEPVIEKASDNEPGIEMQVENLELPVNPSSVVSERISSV

[6] = target: T2, Adrenergic receptor alpha-1 (Rattus norvegicus, UniProt P15823+P23944+P43140); experiment: Ability to displace [3H]-prazosin binding to rat cortical membranes expressing Alpha-1 adrenergic receptors
T2 sequence (P15823 whole entry): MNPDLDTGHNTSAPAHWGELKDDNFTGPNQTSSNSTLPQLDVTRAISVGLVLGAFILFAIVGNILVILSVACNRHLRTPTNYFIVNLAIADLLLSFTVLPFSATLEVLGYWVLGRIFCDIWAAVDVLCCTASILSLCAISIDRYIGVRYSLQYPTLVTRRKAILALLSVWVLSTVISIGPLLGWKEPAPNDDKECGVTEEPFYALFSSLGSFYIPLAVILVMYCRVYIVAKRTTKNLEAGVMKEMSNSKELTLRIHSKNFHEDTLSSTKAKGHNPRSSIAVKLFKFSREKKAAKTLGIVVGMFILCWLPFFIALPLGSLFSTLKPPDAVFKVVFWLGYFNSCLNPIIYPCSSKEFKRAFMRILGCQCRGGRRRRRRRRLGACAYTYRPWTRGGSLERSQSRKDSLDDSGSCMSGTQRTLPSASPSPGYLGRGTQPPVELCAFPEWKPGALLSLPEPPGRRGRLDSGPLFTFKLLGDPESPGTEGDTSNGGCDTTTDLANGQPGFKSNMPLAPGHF
T2 sequence (P23944 whole entry): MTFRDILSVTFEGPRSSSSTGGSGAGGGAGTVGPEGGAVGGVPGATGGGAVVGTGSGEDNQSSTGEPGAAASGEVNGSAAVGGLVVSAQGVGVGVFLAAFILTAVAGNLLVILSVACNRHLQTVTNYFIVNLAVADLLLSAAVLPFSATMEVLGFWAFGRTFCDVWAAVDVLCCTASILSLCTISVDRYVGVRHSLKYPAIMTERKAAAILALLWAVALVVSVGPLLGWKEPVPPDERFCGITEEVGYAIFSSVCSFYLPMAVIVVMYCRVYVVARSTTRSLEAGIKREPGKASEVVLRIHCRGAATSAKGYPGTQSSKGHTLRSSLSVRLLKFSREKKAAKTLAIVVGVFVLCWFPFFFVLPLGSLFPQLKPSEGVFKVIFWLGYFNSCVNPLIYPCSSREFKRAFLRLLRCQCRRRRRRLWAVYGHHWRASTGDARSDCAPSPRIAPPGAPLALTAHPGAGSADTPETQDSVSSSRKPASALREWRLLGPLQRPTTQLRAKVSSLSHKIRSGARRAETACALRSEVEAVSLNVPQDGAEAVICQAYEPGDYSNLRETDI
T2 sequence (P43140 whole entry): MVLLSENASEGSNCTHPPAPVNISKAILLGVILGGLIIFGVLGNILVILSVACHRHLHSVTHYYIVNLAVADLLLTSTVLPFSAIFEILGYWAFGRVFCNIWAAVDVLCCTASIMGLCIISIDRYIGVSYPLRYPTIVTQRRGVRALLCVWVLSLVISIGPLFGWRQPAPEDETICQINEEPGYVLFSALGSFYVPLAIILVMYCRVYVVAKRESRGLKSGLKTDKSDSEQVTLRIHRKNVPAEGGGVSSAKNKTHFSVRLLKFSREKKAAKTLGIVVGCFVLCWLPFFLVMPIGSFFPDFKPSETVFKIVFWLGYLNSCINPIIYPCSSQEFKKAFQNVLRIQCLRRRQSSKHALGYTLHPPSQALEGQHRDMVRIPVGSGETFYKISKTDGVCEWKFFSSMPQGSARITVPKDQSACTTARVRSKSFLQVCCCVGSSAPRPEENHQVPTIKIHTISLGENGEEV

[7] = target: Voltage-gated inwardly rectifying potassium channel KCNH2 (Homo sapiens, UniProt Q12809); experiment: Displacement of [3H]dofetilide from HEK cells expressing hERG voltage dependent IKr potassium channel Kv11.1
[8] = Terminal half-life following iv dosing in rat, measured over 48 hr; assay type: ADME, organism-based; details: in vivo
[9] = Terminal half-life following iv dosing in dog, measured over 48 hr; assay type: ADME, organism-based, Canis lupus familiaris; details: in vivo
[10] = Bioavailability in rat (dose 0.5-2 mg/kg i.v. and p.o.); assay type: ADME, organism-based; details: in vivo, po
Method in brief: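 Male Sprague-Dawley rats (~300 g), jugular-cannulated, three per route. Dosing by i.v. tail-vein bolus and oral gavage, each in a suitable vehicle. Serial jugular blood samples taken; plasma extracted with ethyl acetate against an internal standard. Analysis by LC-MS with single ion recording. F from model-independent parameters.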

[11] = Terminal half-life following iv dosing in rat; assay type: ADME, organism-based; details: in vivo
[12] = Terminal half-life following iv dosing in dog; assay type: ADME, organism-based, Canis lupus familiaris; details: in vivo
Method in brief: (§2)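 Female Beagle dogs (10-12 kg), three per route; i.v. cephalic-vein bolus (1 mL/kg PEG 300/water) and oral gavage (5 mL/kg of 0.5% methocel A4C suspension), 0.5-2 mg/kg. Serial blood to 24 h; plasma extracted with ethyl acetate, LC-MS. Model-independent bioavailability and terminal half-life after i.v. dosing.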

[13] = Bioavailability in dog (dose 0.5-2 mg/kg i.v. and p.o.); assay type: ADME, organism-based, Canis lupus familiaris; details: in vivo, po; method in brief: as §2

D(2) dopamine receptor, sequence (P14416 whole entry): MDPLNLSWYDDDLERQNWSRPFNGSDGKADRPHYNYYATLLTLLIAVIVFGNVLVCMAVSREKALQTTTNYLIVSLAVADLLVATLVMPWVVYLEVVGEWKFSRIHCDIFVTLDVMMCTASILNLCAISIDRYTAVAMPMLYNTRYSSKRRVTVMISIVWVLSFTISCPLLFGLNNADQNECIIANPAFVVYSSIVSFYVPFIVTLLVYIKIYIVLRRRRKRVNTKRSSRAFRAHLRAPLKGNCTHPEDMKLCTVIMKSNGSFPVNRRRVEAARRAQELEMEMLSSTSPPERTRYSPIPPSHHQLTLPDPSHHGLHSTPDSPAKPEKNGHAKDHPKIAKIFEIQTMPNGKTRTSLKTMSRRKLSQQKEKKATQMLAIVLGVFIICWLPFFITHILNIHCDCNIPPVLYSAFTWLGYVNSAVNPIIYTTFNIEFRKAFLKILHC
5-hydroxytryptamine receptor 2A, sequence (P28223 whole entry): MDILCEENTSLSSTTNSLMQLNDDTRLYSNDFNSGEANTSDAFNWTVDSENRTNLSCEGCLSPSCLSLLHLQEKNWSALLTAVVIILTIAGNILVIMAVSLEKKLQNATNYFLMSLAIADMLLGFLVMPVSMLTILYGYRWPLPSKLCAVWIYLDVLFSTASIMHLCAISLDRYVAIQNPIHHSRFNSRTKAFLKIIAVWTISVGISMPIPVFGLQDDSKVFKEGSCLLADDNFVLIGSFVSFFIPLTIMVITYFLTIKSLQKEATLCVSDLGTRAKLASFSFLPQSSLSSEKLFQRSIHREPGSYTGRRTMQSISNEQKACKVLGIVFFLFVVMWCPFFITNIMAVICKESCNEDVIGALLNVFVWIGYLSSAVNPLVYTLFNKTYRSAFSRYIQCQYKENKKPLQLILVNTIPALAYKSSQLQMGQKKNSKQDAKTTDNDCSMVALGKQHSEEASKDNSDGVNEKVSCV
Voltage-gated inwardly rectifying potassium channel KCNH2, sequence (Q12809 whole entry): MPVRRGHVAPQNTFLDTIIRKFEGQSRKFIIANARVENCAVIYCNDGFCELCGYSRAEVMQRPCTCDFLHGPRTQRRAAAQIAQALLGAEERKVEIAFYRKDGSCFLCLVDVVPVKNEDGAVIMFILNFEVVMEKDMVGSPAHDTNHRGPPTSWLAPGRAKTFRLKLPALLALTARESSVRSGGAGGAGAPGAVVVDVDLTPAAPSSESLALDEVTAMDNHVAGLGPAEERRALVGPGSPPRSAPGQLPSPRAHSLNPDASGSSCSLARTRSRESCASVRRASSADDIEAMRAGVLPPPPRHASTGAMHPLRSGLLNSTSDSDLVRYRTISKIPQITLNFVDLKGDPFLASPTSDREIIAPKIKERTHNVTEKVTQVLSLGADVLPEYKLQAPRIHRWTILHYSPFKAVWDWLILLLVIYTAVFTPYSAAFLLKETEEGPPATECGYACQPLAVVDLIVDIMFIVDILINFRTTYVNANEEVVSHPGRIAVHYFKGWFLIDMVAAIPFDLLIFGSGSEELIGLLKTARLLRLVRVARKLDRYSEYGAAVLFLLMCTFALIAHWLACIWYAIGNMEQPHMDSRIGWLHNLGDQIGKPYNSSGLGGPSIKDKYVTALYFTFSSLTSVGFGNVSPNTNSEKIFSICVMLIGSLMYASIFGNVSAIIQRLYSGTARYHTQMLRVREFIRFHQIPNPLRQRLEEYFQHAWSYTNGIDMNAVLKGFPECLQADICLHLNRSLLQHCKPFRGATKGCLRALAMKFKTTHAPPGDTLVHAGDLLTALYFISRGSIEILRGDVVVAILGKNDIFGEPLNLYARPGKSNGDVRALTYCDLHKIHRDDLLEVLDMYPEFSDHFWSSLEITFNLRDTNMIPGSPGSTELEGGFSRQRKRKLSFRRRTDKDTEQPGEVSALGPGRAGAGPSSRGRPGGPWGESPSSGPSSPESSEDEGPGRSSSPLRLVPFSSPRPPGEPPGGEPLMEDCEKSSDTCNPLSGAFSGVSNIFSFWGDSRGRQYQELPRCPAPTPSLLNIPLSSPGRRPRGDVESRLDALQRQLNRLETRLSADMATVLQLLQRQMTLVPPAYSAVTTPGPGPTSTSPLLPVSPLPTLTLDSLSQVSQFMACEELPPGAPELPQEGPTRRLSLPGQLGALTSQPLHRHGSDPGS

Compound	Ki [1] [nM]	Ki [2] [nM]	Ki [5] [nM]	Ki [6] [nM]	other results
CN1CCN(C)C(c2c(-c3ccccc3)[nH]c3ccccc23)C1 (stereo not given)	> 1600	320	–	–	–
c1ccc(-c2[nH]c3ccccc3c2C2CNCCO2)cc1 (stereo not given)	1600	18	–	–	–
COC(=O)c1[nH]c2cc(F)ccc2c1[C@@H]1CNCC[C@H]1F	> 1600	10.4	> 2000	7.3	–
c1ccc(-c2[nH]c3ccccc3c2C2CCCNC2)cc1 (stereo not given)	> 1300	0.99	89	21	AUC(0-t) at 4 h [3]: 47 ng·h/mL; Cmax [4]: 26 ng/mL
Fc1ccc2c([C@@H]3CNCC[C@H]3F)c(-c3ccc4ccccc4c3)[nH]c2c1	500	0.23	–	2.1	Ki [7]: 500 nM
F[C@@H]1CCNC[C@H]1c1c(-c2ccccc2)[nH]c2cc(Cl)ccc12	> 1600	2.3	–	16	–
Fc1ccc2c([C@@H]3CNCC[C@H]3F)c(-c3ccccc3)[nH]c2c1	–	–	–	–	half-life [8]: 12 h; half-life [9]: 6.4 h
c1ccc(CCN2CCCC(c3c(-c4ccccc4)[nH]c4ccccc34)C2)cc1 (stereo not given)	500	59	2400	–	–
CN1CCCC(c2c(-c3ccccc3)[nH]c3ccccc23)C1 (stereo not given)	28	4.7	150	30	Ki [7]: 9600 nM
c1ccc(CCN2[C@@H]3CC[C@H]2CC(c2c(-c4ccccc4)[nH]c4ccccc24)C3)cc1 (stereo not given in full)	1000	1.2	400	250	AUC(0-t) at 4 h [3]: 126 ng·h/mL; Cmax [4]: 210 ng/mL; Ki [7]: 18 nM; bioavailability [10]: 18%; half-life [11]: 2.3 h
O=C1NCCN1CCN1CCCC(c2c(-c3ccccc3)[nH]c3ccccc23)C1 (stereo not given)	> 1300	26	2500	–	AUC(0-t) at 4 h [3]: 217 ng·h/mL; Cmax [4]: 85 ng/mL
Fc1ccc2c([C@@H]3CNCC[C@H]3F)c(-c3cccnc3)[nH]c2c1	> 1600	0.35	85	7.3	–
F[C@H]1CCNC[C@@H]1c1c(-c2ccccc2)[nH]c2ccccc12	> 1700	220	–	–	–
Fc1ccc2c([C@@H]3CNCC[C@H]3F)c[nH]c2c1	–	70	–	–	–

Second part, led by results:

Ki [1] [nM]	Ki [2] [nM]	Ki [5] [nM]	Ki [6] [nM]	Compound	other results
> 1600	0.09	48	3.9	O=C(Nc1ccccc1)c1[nH]c2cc(F)ccc2c1[C@@H]1CNCC[C@H]1F	AUC(0-t) at 4 h [3]: 8 ng·h/mL; Cmax [4]: 3 ng/mL
> 1600	3.3	–	–	O[C@@H]1CCNC[C@H]1c1c(-c2ccccc2)[nH]c2ccccc12	–
> 1600	0.25	5	21	Fc1ccc2c([C@@H]3CNCC[C@H]3F)c(C3CCCCC3)[nH]c2c1	–
> 1600	0.69	154	6.7	F[C@@H]1CCNC[C@H]1c1c(-c2ccccc2)[nH]c2c(Cl)cccc12	–
> 1600	4	500	210	Fc1ccc2[nH]c(-c3ccccc3)c([C@@H]3CNCC[C@H]3F)c2c1	Ki [7]: > 7000 nM
> 1600	10.2	–	40	F[C@@H]1CCNC[C@H]1c1c(-c2ccccc2)[nH]c2ccc(Cl)cc12	–
900	0.12	19	2.9	Fc1ccc(-c2[nH]c3cc(F)ccc3c2[C@@H]2CNCC[C@H]2F)cc1	AUC(0-t) at 4 h [3]: 350 ng·h/mL; Cmax [4]: 149 ng/mL; Ki [7]: 1600 nM
> 1600	0.46	132	27	Fc1cccc2c([C@@H]3CNCC[C@H]3F)c(-c3ccccc3)[nH]c12	–
> 1700	14	2000	99	CN1CCCCC1c1c(-c2ccccc2)[nH]c2ccccc12 (stereo not given)	–
28	0.09	16	1.1	Fc1ccc(-c2[nH]c3cc(F)ccc3c2C2CCCNC2)cc1 (stereo not given)	Ki [7]: 1300 nM
1600	0.11	50	2.8	Fc1ccc2c([C@@H]3CNCC[C@H]3F)c(-c3ccsc3)[nH]c2c1	Ki [7]: 1500 nM
> 1600	0.54	–	3.6	Fc1ccc2c([C@@H]3CNCC[C@H]3F)c(-c3ccoc3)[nH]c2c1	–
350	0.48	–	25	c1ccc(CCN2CCC(c3c(-c4ccccc4)[nH]c4ccccc34)CC2)cc1	half-life [12]: 9.8 h; bioavailability [13]: 4%; half-life [11]: 5.3 h
1400	0.34	–	8.5	Fc1ccc2c([C@@H]3CNCC[C@H]3F)c(-c3cccc4ccccc34)[nH]c2c1	Ki [7]: 110 nM
> 1600	–	400	2100	c1ccc(-c2[nH]c3ccccc3c2C2CCNCC2)cc1	Ki [7]: 5700 nM
1600	20	2000	47	c1ccc(CN2CCCC(c3c(-c4ccccc4)[nH]c4ccccc34)C2)cc1 (stereo not given)	–
> 1700	0.43	19	25	F[C@@H]1CCNC[C@H]1c1c(-c2ccccc2)[nH]c2ccccc12	half-life [12]: 7.4 h; bioavailability [10]: 18%; bioavailability [13]: 37%; half-life [11]: 1.4 h
